Source: PubChem BioAssay
MrgX1 allo act – allosterically activates human MrgX1 receptor signaling | Q96LB2 | MrgX1-HEK293, Fluo-4 calcium flux, FDSS; active compounds read high | B-score at 10 µM | actives 0.63% (n = 310,000) | AID 588675;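 active = plate-corrected calcium response at least 3 library SD above typical, normal starting fluorescence, not activating the receptor alone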;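 also: compound read alongside a low EC10 to EC30 dose of BAM8-22 agonist; peak minus trough fluorescence over baseline measured at the second addition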
Target sequence (Q96LB2 whole entry, looked up): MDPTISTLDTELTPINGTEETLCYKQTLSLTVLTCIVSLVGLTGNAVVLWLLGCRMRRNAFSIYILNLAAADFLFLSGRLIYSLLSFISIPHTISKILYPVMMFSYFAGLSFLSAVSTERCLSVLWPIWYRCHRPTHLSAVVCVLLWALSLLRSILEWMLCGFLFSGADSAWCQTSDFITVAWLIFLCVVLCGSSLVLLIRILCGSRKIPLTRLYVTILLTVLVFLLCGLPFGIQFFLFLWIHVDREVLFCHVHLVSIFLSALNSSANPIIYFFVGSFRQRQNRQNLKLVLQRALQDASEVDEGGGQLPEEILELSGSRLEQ
RGS4 block – inhibitors of human RGS4; P49798; HEK293 M3R/RGS4 inducible, Fluo-4 calcium flux; active compounds read high; triggered by carbachol at its EC20; B-score at 10 µM; actives 0.45% (n = 310,000);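 active = B-score, a plate-corrected calcium signal, over three deviations above library mean, with baseline fluorescence within five deviations of library mean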;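 also: RGS4 expression induced by doxycycline in cells with stable M3 receptor; B-score is computed from the integrated fluorescence ratio over baseline after carbachol; higher B-score means a larger calcium signal and so more RGS4 inhibition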
Target sequence (P49798 whole entry, looked up): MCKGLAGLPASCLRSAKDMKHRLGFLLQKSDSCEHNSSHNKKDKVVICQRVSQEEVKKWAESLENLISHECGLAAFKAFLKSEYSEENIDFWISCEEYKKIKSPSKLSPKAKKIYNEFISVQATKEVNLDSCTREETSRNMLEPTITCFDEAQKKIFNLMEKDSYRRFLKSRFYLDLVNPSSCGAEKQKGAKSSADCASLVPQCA
MrgX1 antag – human MrgX1 receptor antagonism, primary screen. Q96LB2. MRGX1-HEK293 calcium flux, Fluo-4, BAM8-22 antagonism; active compounds read low. B-score at 10 µM. actives 1.3% (n = 310,000);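 active = calcium-response B-score plate-corrected more than 3 library SD below zero, starting fluorescence within 5 deviations, no agonist response on first addition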;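 also: peak minus trough fluorescence over baseline after final BAM8-22 challenge near maximal dose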
RGS4 pot – potentiators or activators of RGS4; HEK293 M3R/inducible RGS4, carbachol calcium flux Fluo4; active compounds read low; B-score at 10 µM; actives 0.92% (n = 310,000);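 active = B-score of the integrated calcium signal more than 4 SD below the library mean, with starting fluorescence not abnormally high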;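 also: negative B-score means reduced calcium response which marks RGS4 activation or potentiation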
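Material: Inducible-RGS4 HEK293 cells carrying M3 receptor; also added: carbachol at ECmax as muscarinic agonist stimulus; incubation: compound preincubation 20 min at room temperature before agonist; signal: Fluo4-AM (2 µM) calcium-flux fluorescence, kinetic read; measure: integrated calcium ratio converted to B score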
MrgX1 ag – human MrgX1 receptor agonism, primary screen; Q96LB2; MrgX1-HEK293 cells, Fluo-4 calcium fluorescence, agonist mode; active compounds read high; B-score at 10 µM; actives 0.44% (n = 310,000);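 active = calcium response B-score plate-corrected fluorescence ratio at least 3 library SD, with starting fluorescence B-score inside 5 SD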
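Assay system: MrgX1-expressing HEK293 cells / Amount: fifteen thousand cells per well / Doses: test compound in the initial addition of three / Timing: cells plated overnight, dye loaded 0.5 h 37 °C, 0.5 h room temperature / Technique: kinetic calcium dye fluorescence, Fluo-4 NW / Control set: positive and negative controls per plate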
RGS4 activ val – RGS4 activation, validation assay; shares compounds with RGS4 pot; HEK293 M3R/RGS4 inducible, carbachol calcium flux Fluo4; inhibition, % at 10 µM; actives 89% (n = 1,100); AID 602282;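 active = inhibition above 3 SD of the buffer control wells, cut at about 41% in these data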;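 also: signal is the integrated peak-minus-minimum Fluo4 fluorescence over baseline ratio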
M3R Ca counter – activity in cells without induced RGS4 expression; inhibition, % at 10 µM; shares compounds with RGS4 pot; AID 602283; actives 82% (n = 1,100); HEK293 M3R non-induced RGS4, Fluo4 calcium flux; after carbachol challenge at its EC90;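 active = inhibition exceeding 3 SD of buffer-only control wells, cut at about 26% in these data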;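 also: percent drop in integrated peak-minus-baseline over baseline Fluo4 ratio after carbachol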
Starred values were filed as active, the others as inactive; i = inactive; · = not tested or not shown. The list is not random: actives were taken first. Their share in the collection is about 3.5%.

SMILES | MrgX1 allo act | RGS4 block | MrgX1 antag | RGS4 pot | MrgX1 ag | RGS4 activ val | M3R Ca counter
Cc1ncsc1CCSc1nc2ccccc2c(=O)n1C | i | i | i | i | i | · | ·
CN(C)CC(O)CN1C(=O)NC(C)(C)C1=O (stereo not given) | i | i | i | i | i | · | ·
Cc1cccc(NC(=O)CSc2nnc(CNC(=O)c3ccc(S(=O)(=O)N(C)C)cc3)n2-c2ccc(F)cc2)c1 | i | i | i | i | i | · | ·
Cc1c(C(=O)NCCC2=CCCCC2)sc2ncnc(N3CCCCC3C)c12 (stereo not given) | i | i | i | i | i | · | ·
Cc1ccc(Sc2c(C#N)c(-c3ccccc3)nn2C)cc1 | i | i | i | -8* | i | 74* | 36*
CC(=O)N(C)c1ccc(NC(=O)Nc2ccc(Cl)cc2)cc1 | i | i | i | -8.3* | i | 93* | 68*
O=C(c1ccc(F)cc1)N1CCC(C(=O)N2CCN(S(=O)(=O)c3cccc([N+](=O)[O-])c3)CC2)CC1 | i | i | i | i | i | · | ·
CCCCOc1ccc(C(=O)OC2CC(C)N(C)CC2C)cc1 (stereo not given) | i | i | i | -9.5* | i | 91* | 86*
C=CCOc1ccc(/C=N/NC(=O)C(=O)N2CCCCCC2)cc1OC | i | i | i | i | i | · | ·
CCC(C)(C)n1nnnc1C(c1ccccc1)N1CCN(Cc2ccccc2)CC1 (stereo not given) | i | i | i | i | i | · | ·
CC1CCC(C(C)C)C(OC(=O)COC(=O)c2ccc(N)cc2)C1 (stereo not given) | i | i | i | i | i | · | ·
O=c1c2c(nc3n1CCCCC3)-c1ccccc1CC21CCCC1 | i | i | i | -11* | i | 93* | 94*
O=C(c1ccc(-n2cncn2)c([N+](=O)[O-])c1)N1CCN(S(=O)(=O)c2ccc(Cl)cc2)CC1 | i | i | i | i | i | · | ·
CCCCn1c2ccccc2c2nnc(SCCN3CCCCC3)nc21 | · | i | · | -8.5* | · | 92* | 78*
CN(C(=O)c1ccc(OC2CCN(CCc3ccccc3)CC2)cc1)C1CCCCC1 | i | i | i | -8.9* | i | 0 | 0
CCCCCCCCCn1c2c(c(=N)c3c1CCC3)CCCC2 | · | i | · | -11* | · | 92* | 95*
Cc1csc(N/N=C/c2ccc(O)c([N+](=O)[O-])c2)n1 | i | i | -6* | i | i | · | ·
Cc1ccc(-c2nnn(CC(=O)N(Cc3cccs3)C(C(=O)NCC3CCCO3)c3ccco3)n2)o1 (stereo not given) | i | i | i | i | i | · | ·
Cc1ccc(NC(=O)c2cc(C(C)(C)C)nn2Cc2ccccc2)cc1 | i | i | i | -7.6* | i | 95* | 82*
CC1CCCCC1NC(=S)NC(=O)c1sc2ccccc2c1Cl (stereo not given) | i | i | i | i | i | · | ·
O=C(/C=C/c1cccc([N+](=O)[O-])c1)N1CCN(c2ccccn2)CC1 | i | i | i | i | i | · | ·
CCSc1nc(C(F)(F)F)cc(=O)n1-c1ccccc1 | i | i | i | i | i | · | ·
COc1ccc(Nc2nc(N3CCOCC3)nc(N3CCOCC3)n2)cc1Cl | i | i | i | i | i | · | ·
COc1ccc(-c2cc(C(=O)N3CCN(c4ccccc4F)CC3)c3ccccc3n2)c(OC)c1 | i | i | i | -8.4* | i | 56* | 0
COc1cc(NC(=O)c2cc3ccccc3cc2OC)ccc1NC(=O)c1cccs1 | i | i | i | -9.1* | i | 76* | 0
SMILES | MrgX1 allo act | RGS4 block | MrgX1 antag | RGS4 pot | MrgX1 ag | RGS4 activ val | M3R Ca counter
CCOC(=O)C1(Cc2cccc(Cl)c2)CCCN(C(=O)c2ccc(COC)s2)C1 (stereo not given) | i | i | i | i | i | · | ·
Cc1ccc(C(c2nnnn2Cc2cccs2)N2CCN(C(=O)c3ccco3)CC2)cc1 (stereo not given) | i | i | i | i | i | · | ·
CN1C2CCC1CC(OC(c1ccccc1)c1ccccc1)C2 (stereo not given) | i | i | i | -8.8* | i | 92* | 91*
Cc1noc(NS(=O)(=O)c2ccc(NC(=O)C34CC5CC(C3)CC(n3cnc(Cl)n3)(C5)C4)cc2)c1C | i | i | i | i | i | · | ·
C=CCNc1nc(NCC)nc(N2CCOCC2)n1 | i | i | i | i | i | · | ·
COc1ccc(-c2cc(C(=O)N(C)Cc3cccc(OC)c3OC)c3ccccc3n2)cc1OC | i | i | i | i | i | · | ·
Cc1nc(C(F)(F)F)ccc1C(=O)Nc1ccccc1N1CCOCC1 | i | i | i | i | i | · | ·
O=C(Cn1cnc(S(=O)(=O)N2CCOCC2)c1)Nc1ccc(OC(F)(F)F)cc1 | i | i | i | i | i | · | ·
COc1cc(/C=N/c2oc(-c3ccccc3)cc2C#N)ccc1O | i | i | i | -7.8* | i | 0 | 0
O=C(NCC1CC1)c1cc([N+](=O)[O-])cc([N+](=O)[O-])c1 | i | i | i | i | i | · | ·
Clc1ccccc1CN(Cc1ccccc1)C(c1cccs1)c1nnnn1C1CCCC1 (stereo not given) | i | i | -5.7* | i | i | · | ·
Cc1nc2ccccc2c2oc(C(=O)NCC3COc4ccccc4O3)cc12 (stereo not given) | i | i | i | -11* | i | 82* | 42*
COc1ccc(CNC2CCSc3ccccc32)cc1OC (stereo not given) | i | i | i | i | i | · | ·
CCOC(=O)Nc1ccc2c(c1)N(C(=O)C(C)N1CCCC1)c1ccccc1CC2 (stereo not given) | i | i | i | -7.9* | i | 86* | 84*
C/C(=N\Nc1nncc2ccccc12)c1cccc(OC(F)F)c1 | i | i | i | i | i | · | ·
CNC[C@H](CC1CCCCC1)NC[C@H](Cc1ccccc1)NCCC12CC3CC(CC(C3)C1)C2 | 7.7* | i | -9.5* | -8.9* | i | · | ·
CCCCS(=O)(=O)Nc1ccc(N2CCOCC2)c(S(=O)(=O)N2CCOCC2)c1 | i | i | i | i | i | · | ·
